Bioassay records deposited in PubChem BioAssay by several laboratories.
A selection: hits, their analogues and other compounds. The true share with any hit is near 1.9%.
b-catenin transl = modulators of beta-catenin nuclear translocation. HeLa beta-catenin nuclear translocation, immunofluorescence imaging. AID 1665. 0.3% of 190,000 active. nuclear translocation activity, % at 5 µM;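 active = nuclear translocation activity above 50% at 5 µM, with a well cell count of 50 or more; inconclusive = wells under 50 cells across six images, flagged as toxic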;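 note: per-cell ratio of nuclear to cytoplasmic median beta-catenin stain intensity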
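Test system: HeLa cells, endogenous beta-catenin; Compound: single 5 µM dose plus 0.02–20 µM confirmation series; Times: compound exposure 24 h at 37°C; Signal: fluorescence imaging of beta-catenin antibody stain plus DAPI; Read-out: % activation, nuclear-to-cytoplasmic median beta-catenin signal ratio per cell.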
ROMK primary = modulates human ROMK potassium channel activity; P48048; Tet-inducible ROMK, thallium flux fluorescence; actives lie on both sides; B-score at 10 µM; 2% of 130,000 active; AID 1918;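 active = signal ratio slope over the read window, or its plate-corrected B-score, at least 3 SD from the plate mean, either direction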;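 note: B-score of the F/F0 ratio slope over 7 to 12 s after thallium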
Target sequence (P48048 whole entry, looked up): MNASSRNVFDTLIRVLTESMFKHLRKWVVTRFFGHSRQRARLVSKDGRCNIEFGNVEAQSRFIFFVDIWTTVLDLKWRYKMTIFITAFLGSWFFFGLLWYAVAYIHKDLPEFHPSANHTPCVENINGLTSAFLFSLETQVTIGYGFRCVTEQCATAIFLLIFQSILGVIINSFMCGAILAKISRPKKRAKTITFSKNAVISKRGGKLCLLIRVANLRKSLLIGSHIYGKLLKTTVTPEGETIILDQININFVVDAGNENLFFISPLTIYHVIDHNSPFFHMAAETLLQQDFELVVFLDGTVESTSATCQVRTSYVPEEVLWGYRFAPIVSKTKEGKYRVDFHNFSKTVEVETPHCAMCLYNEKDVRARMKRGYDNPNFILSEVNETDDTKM
MT stabilize HCS = stabilizes microtubules in HeLa cells; HeLa tubulin immunostaining HCS, 24 h; share of cells brighter than vehicle mean+2SD; % tubulin-high responders, % at 10 µM; 0.83% of 200,000 active; AID 2205;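 active = plate Z-score above 3 for both tubulin-high and condensed-nucleus cell shares, with cell loss under 80%, at 10 µM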;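 note: anti alpha tubulin signal scored within the nucleus-defined area of each cell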
ROMK retest = human ROMK channel modulation, retest confirmation | ROMK thallium flux, fluorescence ratio; active compounds read low | normalized thallium flux (F/F0 slope) at 10 µM | 54% of 3,000 active | shares compounds with ROMK primary;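 active = Flux at 10 µM at least 3 SD below or above vehicle control mean in one or both replicates; inconclusive = no clear call, values can overlap the other calls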
A number is an active result; . = inactive; ? = inconclusive; / = not tested or not shown.

SMILES	b-catenin transl	ROMK primary	MT stabilize HCS	ROMK retest
CC(=O)NCCNC(=O)c1ccc(Sc2ccccc2)c([N+](=O)[O-])c1	.	.	.	/
Fc1ccc(NC(=S)NCc2cccnc2)cc1	.	.	.	/
O=C(Oc1ccc(=O)n(-c2ccccc2)n1)c1ccc(Cl)cc1	/	/	.	/
Cc1cc(Cl)n2ncc(-c3ccccc3)c2n1	.	/	/	0.063
OC(C#CCCN1CCCCC1)(c1ccccc1)C1CCCCC1 (configuration not stated)	.	/	/	0.062
CC(=O)c1cc2c(cc1NS(=O)(=O)c1ccccc1F)OCO2	.	.	.	/
CCOc1ccccc1CNCc1ccc(C(=O)O)cc1	.	.	.	/
CCN(C1CCCCC1)S(=O)(=O)c1ccc(OC)c(C)c1	.	-3.41	.	0.0663
CC(C)CC(=O)NC(C)C(c1cccs1)N1CCOCC1 (configuration not stated)	.	.	/	/
Cc1cc(Cl)c(S(=O)(=O)N2CCN(c3ccc(F)cc3)CC2)cc1OCC(=O)NC1CCCCC1	/	-4.3	.	0.063
Cc1ccc(CNC(=O)CCCCn2c(=O)[nH]c3ccsc3c2=O)cc1	.	.	.	/
CC(NC(=O)COc1ccccc1)C(c1cccs1)N1CCCC1 (configuration not stated)	.	.	.	/
O=C(Oc1ccc(=O)n(-c2ccccc2)n1)c1ccc(F)cc1	.	-3.83	.	0.0534
CC1Cc2ccccc2N1CC(=O)NCc1ccc2c(c1)OCO2 (configuration not stated)	.	/	.	/
Cc1nc(COc2ccccc2Cl)sc1-c1ccnc(N)n1	.	.	/	/
CCOC(=O)c1[nH]c(C)c(C(=O)Nc2ccc(C)c(C)c2)c1C	.	/	.	/
CCCC(c1nnnn1C1CCCC1)N1CCN(c2ccccc2F)CC1 (configuration not stated)	.	.	.	/
CCOc1cc(CNn2nnnc2N)cc(Cl)c1OCC(=O)NC(C)(C)C	.	/	.	/
O=C(Nc1ccc(Cl)cc1)OCc1cn(-c2ccccc2)nn1	.	.	.	?
Cc1sc2ncnc(N3CCN(c4ncccn4)CC3)c2c1C	.	.	.	/
COc1cccc(/C=C(/C#N)c2ccc(Cl)cc2)c1OCc1cccc(C(=O)O)c1	.	2.38	.	.
CCCCNC(=S)N1CCN(C(c2ccccc2)c2ccccc2)CC1	.	.	.	/
O=C(NCCCN1CCOCC1)c1ccc(CSc2ccc(Cl)cc2)cc1	.	.	.	/
Cc1cccc(Nc2ccccc2C(=O)O)c1C	.	/	.	/
CCOc1ccc(CSC(=N)N)cc1Cl	.	/	/	/
SMILES	b-catenin transl	ROMK primary	MT stabilize HCS	ROMK retest
COc1ccc(CCN2C(=O)CSC2c2ccc(OC)c(OC)c2)cc1OC (configuration not stated)	.	.	.	/
COc1c(C)cc(C(=O)C2CCCN(C(=O)c3cccc(F)c3)C2)cc1C (configuration not stated)	.	.	.	/
Cc1cccc2c3nc4ccccc4nc3n(CCCN3C(=O)c4ccccc4C3=O)c12	.	/	.	0.0651
CON1C(=O)C(=O)N(OC)C2CCCCC21 (configuration not stated)	/	/	.	?
O=c1c2ccccc2nc(/C=C/c2ccc([N+](=O)[O-])o2)n1CCCO	.	-3.1	.	0.052
Cc1ccccc1Cn1nc(C)c(NC(=O)/C=C/c2cnn(C)c2C)c1C	.	.	.	/
N=C1/C(=C\c2coc3ccccc3c2=O)C(=O)N=C2SC=CN12	.	/	/	0.0377
CCOc1ccccc1N1CCN(Cc2cnc(-c3ccccc3)[nH]2)CC1	.	.	/	/
CCCS(=O)(=O)c1nnnn1-c1cccc(OC)c1	.	-8.4	.	0.046
CCCC(Oc1ccc(Br)cc1)c1nc2c3cc(OC)c(OC)cc3nc(=S)n2[nH]1 (configuration not stated)	.	.	.	/
Cc1sc2nc(CN3CCCC3)nc(N3CCN(S(=O)(=O)c4cccs4)CC3)c2c1C	.	-2.52	.	0.0553
COc1cc(CNc2ccc(N3CCCC3)cc2)cc(Cl)c1OC	.	4	16	.
CC1CCCCC1NC(=O)Cn1cnc2ccccc2c1=O (configuration not stated)	.	.	.	/
CC(C)c1onc(C(=O)N2CCN(Cc3ccccc3)CC2)c1[N+](=O)[O-]	.	.	.	/
COc1cccc(/C=N/NC(=O)CCn2c3ccccc3c3ccccc32)c1	.	/	.	/
Cc1c(N=C2N=C(NC(=O)Nc3ccc(Cl)cc3)c3ccccc32)c(=O)n(-c2ccccc2)n1C	.	-3.9	.	0.06
COc1ccc([N+](=O)[O-])cc1N(CC(=O)N1CCCC1)S(C)(=O)=O	.	.	.	/
CCCCCc1ccc(OCCOCCn2c[n+](C)c3ccccc32)c(CCCCC)c1	.	/	.	0.0456
Cc1cccc(Nc2ncccc2C(=O)O)c1C	.	/	.	.
Cc1noc(C)c1C1(O)CCCCCCCCCCC1	.	.	.	/
